UBC13 polyUb: blocks human UBC13 polyubiquitin chain formation. TR-FRET. inhibition, % at 20 µM. hit rate 0.47% among 330,000. AID 485273; in the data active means inhibition above about 45%, passing the limit was not always enough
Target sequence (P61088 whole entry, looked up): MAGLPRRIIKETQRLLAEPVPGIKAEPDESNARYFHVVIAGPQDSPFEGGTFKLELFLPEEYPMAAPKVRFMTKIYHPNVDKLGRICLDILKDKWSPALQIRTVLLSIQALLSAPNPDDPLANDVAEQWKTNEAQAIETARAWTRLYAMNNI
UCH37 DUB inh: blocks the human deubiquitinase UCH37 | purified proteasome/UCH37, Ub-AMC cleavage fluorescence | hit rate 0.33% among 330,000 | AID 588478 | inhibition, % (test concentration not listed);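 active means mean inhibition over replicate wells above about 20%, limit read from the data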;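 further: 0% = compound-free wells with enzyme and 100% = wells lacking proteasome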
Target sequence (Q9Y5K5 whole entry, looked up): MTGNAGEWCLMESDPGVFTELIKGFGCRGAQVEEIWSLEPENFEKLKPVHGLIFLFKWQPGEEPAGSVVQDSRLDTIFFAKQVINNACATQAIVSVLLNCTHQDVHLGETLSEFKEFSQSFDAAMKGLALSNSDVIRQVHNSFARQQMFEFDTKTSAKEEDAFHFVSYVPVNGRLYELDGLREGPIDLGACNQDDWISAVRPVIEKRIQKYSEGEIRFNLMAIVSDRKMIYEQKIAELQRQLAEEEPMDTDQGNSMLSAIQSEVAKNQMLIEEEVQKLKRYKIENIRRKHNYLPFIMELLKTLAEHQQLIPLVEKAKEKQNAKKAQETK
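System: Proteasome-associated human UCH37 deubiquitinase; Input: 0.15 nM proteasome in added enzyme buffer; Also added: Ub-AMC substrate from 1 µM stock; Incubation: 30 min compound-proteasome preincubation then 25 min substrate reaction, room temperature; Detection: fluorescence, ex 355 nm, em 460 nm; Read-out: % inhibition of Ub-AMC cleavage fluorescence; Benchmarks: no-proteasome and no-compound wells.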
MEKK3 PB1 HTS: MEKK3-MEK5 PB1 interaction, increase or decrease | Q99759 | bead-based flow cytometry, Alexa488-MEK5 binding to MEKK3; actives lie on both sides; 0 = blocked by unlabeled MEK5, 100 = vehicle | binding response (% of control), % at 10 µM | hit rate 1.4% among 290,000 | AID 1529;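 active means binding response more than 3 SD above or below the average of its plate-row segment, actives on both sides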;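 further: Alexa488 bead fluorescence after subtracting the streptavidin-only scavenger bead signal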
MEKK2wt PB1 HTS: raises or lowers MEK5 binding to wildtype human MEKK2 PB1 domain | Q9Y2U5 | bead flow cytometry, Alexa488-MEK5 binding to MEKK2 WT; actives lie on both sides | binding response (% of control), % at 10 µM | hit rate 1.1% among 290,000 | AID 1531; in the data active means binding response below about 67% or above about 130%
Apaf1 inhib: human Apaf-1 inhibition; O14727; inhibition, % at 20 µM; reconstituted apoptosome caspase-3 activity, DEVD-Rh110 fluorescence; hit rate 0.71% among 330,000; active means inhibition of at least 40% at 20 µM;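 further: plate controls were DMSO wells for no effect and DEVD-CHO caspase inhibitor wells for full effect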
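Material: reconstituted apoptosome with Apaf-1, cytochrome c, caspase-9, procaspase-3, dATP; medium: pH 7.5 Hepes buffer with CHAPS, BSA, DTT; also added: cytochrome c and DEVD-Rh110 substrate; timing: 30 min plus 50 min, RT; signal: Rh110 fluorescence intensity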
MEKK2mut PB1 HTS: signal of MEK5 binding to mutant human MEKK2 PB1 domain; bead flow cytometry, Alexa488-MEK5 binding to MEKK2 mutant; percent response, % at 10 µM; hit rate 0.35% among 290,000; in the data active means percent response above about 24%, passing the limit was not always enough
Apaf-1 inh conf2: confirmation of Apaf-1 inhibitors; hit rate 25% among 1,800; reconstituted apoptosome, caspase-3 DEVD-Rh110 fluorescence; shares compounds with Apaf1 inhib; inhibition, % at 20 µM;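 active means mean inhibition of at least 40% at 20 µM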;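 further: plate controls were DMSO wells for no effect and DEVD-CHO caspase inhibitor control wells for full effect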
Rh110 interf inh: Rh110 signal interference in Apaf-1 inhibitor counter-screen; shares compounds with Apaf1 inhib; Rh110 fluorescence interference, quenched caspase reaction; activation (fluorescence interference), % at 20 µM; 1,800 tested, under 10 active; AID 504615;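 active means signal rise of 40% or more at 20 µM, treated as a fluorescence artifact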
Apaf1 inh interf: counter-screen for Apaf-1 inhibitors: fluorescence interference, dose response; shares compounds with Apaf1 inhib; fluorescence interference counterscreen, Apaf-1 assay format; IC50, µM; 460 tested, under 10 active; AID 588538; call rule not given here
* hit, by the source's call; i = inactive; . = no result given; ! = not active in a repeat. A selection: hits, their analogues and other compounds. The true share with any hit is near 3%.

SMILES | UBC13 polyUb | UCH37 DUB inh | MEKK3 PB1 HTS | MEKK2wt PB1 HTS | Apaf1 inhib | MEKK2mut PB1 HTS | Apaf-1 inh conf2 | Rh110 interf inh | others
Cc1cc(C)c2sc(N(CCN(C)C)C(=O)CCS(=O)(=O)c3ccccc3)nc2c1 | -1 | 7 | 108 | 114 | 53* | 11 | 7 | 7
CC1=C(C(=O)OCc2ccccc2)C(c2ccccc2Cl)NC(=O)N1CCCCCC(=O)O (stereo not given) | -7 | 7 | 100 | 95 | -1 | -3 | . | .
CC(C)(C)CNc1cc(N2CCCC2)ccc1[N+](=O)[O-] | -28 | 4 | 102 | 100 | 20 | 0 | . | .
Cc1[nH]n(-c2ccccc2)c(=O)c1/C=N/NC(=O)c1cccc(F)c1 | -1 | . | 103 | 102 | 62* | 3 | 67* | 0 | Apaf1 inh interf=>100
Cc1ccc(-n2c(C)cc3c2CCCC3=O)cc1 | -6 | 1 | 100 | 100 | 3 | 3 | . | .
O=C(CC(=O)Nc1ccccc1[N+](=O)[O-])Nc1ccccc1[N+](=O)[O-] | 5 | 4 | 106 | 105 | 15 | 2 | . | .
COc1ccc(-n2nc3ccc(N)cc3n2)cc1Cl | -9 | i | 107 | 99 | 95* | 3 | 55* | 9 | Apaf1 inh interf=>100
CC[C@]12c3[nH]c4ccc(OC)cc4c3CCN1C(=O)C(CC(=O)NC/C=C(\C)CCC=C(C)C)C[C@@H]2C(=O)N1CCN(C(=O)c2ccco2)CC1 (stereo not given in full) | . | 1 | . | . | 40* | . | 25 | 6
CC(C)CCC(C)N=Cc1c(O)n(Cc2ccccc2)c(=O)c2ccccc12 (stereo not given) | -4 | 3 | 106 | 105 | 60* | 11 | 56* | 3 | Apaf1 inh interf=>100
NC(=O)[C@H](Cc1cc2ccccc2s1)NC(=O)[C@@H]1CC2(CC(c3cccc(NC(=O)[C@@H]4CCC(=O)N4)c3)=NO2)CN1C(=O)/C=C/c1c(F)cccc1Cl (stereo not given in full) | -16 | 1 | 103 | 106 | 47* | 3 | 16 | 13
O=C(Cc1cc(=O)[nH][nH]1)N/N=C/c1c(Cl)cccc1Cl | 4 | . | 89 | 92 | 64*! | -4 | 5 | -2
Cc1cccc(N=Cc2cc3c(cc2[N+](=O)[O-])OCO3)c1 | -24 | 4 | 103 | 100 | 35 | 1 | . | .
O=C(COC(=O)CNS(=O)(=O)c1ccc(F)c(F)c1F)NCCc1ccccc1 | -9 | 1 | 108 | 110 | 12 | 6 | . | .
O=C1c2ccccc2N2C(=O)c3ccccc3[C@H]2N1c1ccccc1 | 4 | 1 | 107 | 105 | -3 | 16 | . | .
O=[N+]([O-])c1cc2c(cc1C=Nc1ccccc1)OCO2 | -29 | . | 99 | 96 | 48* | -1 | 16 | 7
COc1ccc(CN2CCN(Cc3c[nH]c4ccccc34)CC2)cc1 | 3 | 2 | 106 | 114 | 12 | 12 | . | .
CC1CN(CC(=O)Nc2nc3ccccc3s2)CC(C)O1 (stereo not given) | 1 | -2 | 106 | 115 | -8 | 14 | . | .
CCCN1C(=O)/C(=C2/C=Cc3ccccc3N2CC)SC1=S | -299 | 4 | 107 | 102 | 18 | 0 | . | .
CCCCNc1cc(NC(C)=O)cc2cc(OC)c(OC)cc12 | -42 | -15 | 97 | 98 | 62* | 3 | 83* | -1 | Apaf1 inh interf=>100
O=C(Cc1cc(=O)[nH][nH]1)N/N=C/C(Cl)=C/c1ccccc1 | 10 | . | 101 | 99 | 49*! | 2 | 20 | 3
O=C1Cc2ccccc2C(=O)N1OCc1ccc(Cl)cc1 | -44 | 5 | 124 | 107 | 95* | 0 | 29 | 10
COc1ccccc1NC(=O)Nc1ccc(F)c(F)c1 | 11 | 3 | 101 | 104 | 0 | 3 | . | .
